Assay results reported in ChEMBL document CHEMBL1629448, “Identification and synthesis of novel inhibitors of acetyl-CoA carboxylase with in vitro and in vivo efficacy on fat oxidation” (J Med Chem, 2010).
Active and inactive are the calls of the source. No cut-off for these calls is given here.

Assays:
[1] = Volume of distribution at steady state in Wistar rat plasma at 3 mg/kg, iv; assay type: ADME, organism-based; set-up: dose 3 mg/kg, route intravenous
Summary of the method: (§1)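 Wistar rats given an intravenous bolus of 3 mg/kg in 5% solutol solution. Plasma sampled at eight time points over 24 h. Drug quantified by LC-MS/MS against an internal standard. C0h is the concentration immediately after dosing; AUC0-inf, clearance, t1/2 and Vdss were also derived.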

[2] = Oral bioavailability in Wistar rat at 10 mg/kg; assay type: ADME, organism-based; settings: in vivo
[3] = Tmax in Wistar rat plasma at 10 mg/kg, po; assay type: ADME, organism-based; set-up: dose 10 mg/kg, route oral
Summary of the method: (§2)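 Female Wistar rats given a single oral dose of 10 mg/kg in 10% DMSO. Plasma and liver sampled at eight time points over 24 h, three animals killed per time point. Drug levels measured by LC-MS/MS with an internal standard. […] Values are means ± SD (n = 3).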

Rattus norvegicus = assay: Reduction in plasma triglycerides in obese ZDF rat at 30 mg/kg, po for 3 days measured 4 hrs post last dose; assay type: functional, organism-based; set-up: dose 30 mg/kg
Summary of the method: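 Female obese ZDF rats, eight weeks old, dosed orally for 3 days with 30 mg/kg in 5% ethanol/5% solutol/90% PBS (n = 8); controls got vehicle, with lean controls alongside. Four hours after the last dose, aortic blood taken under isoflurane. Triglycerides measured by GPD-PAP method; means ± SEM.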

[4] = AUC (0 to infinity) in Wistar rat plasma at 10 mg/kg, po; assay type: ADME, organism-based; set-up: time infinity, dose 10 mg/kg, route oral; summary of the method: as §2
[5] = AUC (0 to infinity) in Wistar rat liver at 10 mg/kg, po; assay type: ADME, organism-based; set-up: time infinity, dose 10 mg/kg, route oral; summary of the method: as §2
[6] = molecular target: T1, Peroxisome proliferator-activated receptor delta (Homo sapiens) (UniProt Q03181); assay: Inhibition of PPARdelta
T1 sequence (whole entry): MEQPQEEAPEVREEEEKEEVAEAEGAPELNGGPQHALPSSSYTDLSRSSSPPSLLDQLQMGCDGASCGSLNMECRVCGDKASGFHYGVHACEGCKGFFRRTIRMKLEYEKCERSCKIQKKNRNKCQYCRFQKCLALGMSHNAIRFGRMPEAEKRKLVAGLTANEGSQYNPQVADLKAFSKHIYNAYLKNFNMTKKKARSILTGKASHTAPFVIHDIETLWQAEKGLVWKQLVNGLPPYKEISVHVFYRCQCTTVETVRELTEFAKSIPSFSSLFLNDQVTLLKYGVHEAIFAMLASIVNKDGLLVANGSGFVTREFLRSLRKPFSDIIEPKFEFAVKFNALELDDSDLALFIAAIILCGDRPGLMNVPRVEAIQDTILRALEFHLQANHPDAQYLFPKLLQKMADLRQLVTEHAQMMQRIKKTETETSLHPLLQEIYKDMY

[7] = Half life in Wistar rat plasma at 3 mg/kg, iv; assay type: ADME, organism-based; set-up: dose 3 mg/kg, route intravenous; summary of the method: as §1
[8] = molecular target: T2, Pyruvate carboxylase, mitochondrial (Bos taurus) (UniProt Q29RK2); assay: Inhibition of bovine pyruvate carboxylase
T2 sequence (whole entry): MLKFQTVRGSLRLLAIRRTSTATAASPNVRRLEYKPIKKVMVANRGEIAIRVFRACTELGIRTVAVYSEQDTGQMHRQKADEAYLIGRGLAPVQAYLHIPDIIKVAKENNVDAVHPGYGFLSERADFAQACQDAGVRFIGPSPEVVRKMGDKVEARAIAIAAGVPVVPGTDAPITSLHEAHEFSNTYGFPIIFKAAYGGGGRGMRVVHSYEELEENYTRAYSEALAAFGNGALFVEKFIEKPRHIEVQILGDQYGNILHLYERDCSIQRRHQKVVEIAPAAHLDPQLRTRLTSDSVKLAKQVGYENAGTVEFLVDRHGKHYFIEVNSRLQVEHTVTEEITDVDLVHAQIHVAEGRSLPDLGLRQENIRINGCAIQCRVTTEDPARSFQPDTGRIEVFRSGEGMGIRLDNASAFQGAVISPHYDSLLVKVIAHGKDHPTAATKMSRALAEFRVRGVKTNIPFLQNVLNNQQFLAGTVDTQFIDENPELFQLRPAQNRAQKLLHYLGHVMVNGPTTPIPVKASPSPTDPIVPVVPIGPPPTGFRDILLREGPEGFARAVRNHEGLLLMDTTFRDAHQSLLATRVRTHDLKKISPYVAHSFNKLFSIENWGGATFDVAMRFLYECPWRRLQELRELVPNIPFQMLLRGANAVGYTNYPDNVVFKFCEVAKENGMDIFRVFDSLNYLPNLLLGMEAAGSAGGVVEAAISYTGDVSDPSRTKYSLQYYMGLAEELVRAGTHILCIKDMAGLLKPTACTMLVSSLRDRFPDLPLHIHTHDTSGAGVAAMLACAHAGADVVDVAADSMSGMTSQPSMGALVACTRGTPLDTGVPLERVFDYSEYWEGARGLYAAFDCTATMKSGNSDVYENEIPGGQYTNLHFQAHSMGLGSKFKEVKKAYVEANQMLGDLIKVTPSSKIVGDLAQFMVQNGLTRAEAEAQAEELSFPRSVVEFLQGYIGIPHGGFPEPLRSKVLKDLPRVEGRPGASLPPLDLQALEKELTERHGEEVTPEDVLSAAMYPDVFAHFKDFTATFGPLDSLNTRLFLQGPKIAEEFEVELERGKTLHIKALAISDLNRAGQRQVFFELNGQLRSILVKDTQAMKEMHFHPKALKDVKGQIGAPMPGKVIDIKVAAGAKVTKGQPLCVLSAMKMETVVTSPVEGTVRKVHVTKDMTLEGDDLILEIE

[9] = Cmax in Wistar rat plasma at 10 mg/kg, po; assay type: ADME, organism-based; set-up: dose 10 mg/kg, route oral; summary of the method: as §2

CC(=O)N[C@@H](C)CCc1ccc(Oc2ccc(OC(C)C)nc2)cc1
Vd [1]: 2.6 L/kg | bioavailability [2]: 98% | Tmax [3]: 2 h | Activity (Rattus norvegicus): Active | AUC(0-inf) [4]: 19 µM·h | AUC(0-inf) [5]: 120 µM·h | inhibition [6]: inactive | half-life [7]: 1.5 h | inhibition [8]: inactive | Cmax [9]: 3.5 µM
